Data taken from ChEMBL document CHEMBL4152228, “Structural-based design, synthesis, and antitumor activity of novel alloxazine analogues with potential selective kinase inhibition” (Eur J Med Chem, 2018).

What was measured:
A2780 = assay: Antiproliferative activity against human A2780 cells after 72 hrs by MTT assay; assay type: functional, cell-based; details: A2780, 72 h
Method in brief: (§1)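 MTT viability assay. Cells grown in RPMI-1640 with 10% heat-inactivated FBS, L-glutamine and 1% penicillin/streptomycin, used within 20 passages. Seeded at 5×10^3 cells/well, left overnight at 37 °C, then exposed to final concentrations of 0.005–50 µM (0.1% DMSO) for up to 72 h. MTT added for 3 h, formazan dissolved in DMSO, absorbance read at 550 nm. IC50 derived relative to untreated controls.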

HCT-116 = assay: Antiproliferative activity against human HCT116 cells after 72 hrs by MTT assay; assay type: functional, cell-based; details: HCT-116, 72 h; method in brief: as §1
MCF7 [1] = assay: Antiproliferative activity against human MCF7 cells after 72 hrs by MTT assay; assay type: functional, cell-based; details: MCF7, 72 h; method in brief: as §1
[2] = molecular target: Receptor tyrosine-protein kinase erbB-2 (Homo sapiens) (UniProt P04626); assay: Inhibition of HER2 (unknown origin) at 10 uM by [33P]-ATP radiometric assay
Method in brief: (§2)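 Radiometric kinase profiling: purified recombinant kinase (~10–50 nM final) with substrate, assay buffer and compound at 10 µM (control 10% DMSO). Started with 33P-ATP (50 µM stock, 0.8 µCi), run 30 min at ambient temperature, then spotted onto P81 phosphocellulose and washed in 1% phosphoric acid. Scintillation counted, no-substrate blank subtracted, single measurement, result given as % change versus control.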

[3] = molecular target: Mast/stem cell growth factor receptor Kit (Homo sapiens) (UniProt P10721); assay: Inhibition of c-KIT (unknown origin) at 10 uM by [33P]-ATP radiometric assay
Method in brief: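 Radiometric kinase profiling: purified recombinant kinase (~10–50 nM final) with substrate, assay buffer and compound at 10 µM (control 10% DMSO). Started with 33P-ATP (50 µM stock, 0.8 µCi), run 30 min at ambient temperature, then spotted onto P81 phosphocellulose and washed in 1% phosphoric acid.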

[4] = molecular target: Calcium/calmodulin-dependent protein kinase type 1 (Homo sapiens) (UniProt Q14012); assay: Inhibition of CAMK1 (unknown origin) at 10 uM by [33P]-ATP radiometric assay; method in brief: as §2
[5] = Antiproliferative activity against human WM793B cells after 72 hrs by MTT assay; assay type: functional, cell-based; method in brief: as §1
K562 = assay: Antiproliferative activity against human K562 cells after 72 hrs by MTT assay; assay type: functional, cell-based; details: K562, 72 h
[6] = molecular target: Mitogen-activated protein kinase 3 (Homo sapiens) (UniProt P27361); assay: Inhibition of ERK1 (unknown origin) at 10 uM by [33P]-ATP radiometric assay; method in brief: as §2
[7] = molecular target: Fibroblast growth factor receptor 1 (Homo sapiens) (UniProt P11362); assay: Inhibition of FGFR1 (unknown origin) at 10 uM by [33P]-ATP radiometric assay; method in brief: as §2
[8] = molecular target: Hepatocyte growth factor receptor (Homo sapiens) (UniProt P08581); assay: Inhibition of MET (unknown origin) at 10 uM by [33P]-ATP radiometric assay; method in brief: as §2
[9] = molecular target: Epidermal growth factor receptor (Homo sapiens) (UniProt P00533); assay: Inhibition of EGFR (unknown origin) at 10 uM by [33P]-ATP radiometric assay; method in brief: as §2
[10] = molecular target: Calcium/calmodulin-dependent protein kinase type II subunit alpha (Homo sapiens) (UniProt Q9UQM7); assay: Inhibition of CAMK2-alpha (unknown origin) at 10 uM by [33P]-ATP radiometric assay; method in brief: as §2
[11] = molecular target: Protein kinase C beta type (Homo sapiens) (UniProt P05771); assay: Inhibition of PCK-beta2 (unknown origin) at 10 uM by [33P]-ATP radiometric assay; method in brief: as §2
[12] = molecular target: Mitogen-activated protein kinase 8 (Homo sapiens) (UniProt P45983); assay: Inhibition of JNK1 (unknown origin) at 10 uM by [33P]-ATP radiometric assay; method in brief: as §2
[13] = molecular target: Cyclin-dependent kinase 16 (Homo sapiens) (UniProt Q00536); assay: Inhibition of CDK16 (unknown origin) at 10 uM by [33P]-ATP radiometric assay; method in brief: as §2
MCF7 [14] = assay: Induction of apoptosis in human MCF7 cells assessed as early apoptotic cells at 5 uM after 72 hrs by annexin V-FITC/propidium iodide staining-based flow cytometric method (reference value: 9%); assay type: functional
MCF7 [15] = assay: Induction of apoptosis in human MCF7 cells assessed as late apoptotic cells at 1 uM after 72 hrs by annexin V-FITC/propidium iodide staining-based flow cytometric method (reference value: 2.6%); assay type: functional
[16] = molecular target: Vascular endothelial growth factor receptor 1 (Homo sapiens) (UniProt P17948); assay: Inhibition of FLT1 (unknown origin) at 10 uM by [33P]-ATP radiometric assay; method in brief: as §2
MCF7 [17] = assay: Induction of apoptosis in human MCF7 cells assessed as viable cells at 5 uM after 72 hrs by annexin V-FITC/propidium iodide staining-based flow cytometric method (reference value: 76%); assay type: functional; details: MCF7, 72 h, read-out: Activity
MCF7 [18] = assay: Induction of apoptosis in human MCF7 cells assessed as necrotic cells at 1 uM after 72 hrs by annexin V-FITC/propidium iodide staining-based flow cytometric method (reference value: 12.6%); assay type: functional
MCF7 [19] = assay: Induction of apoptosis in human MCF7 cells assessed as viable cells at 10 uM after 72 hrs by annexin V-FITC/propidium iodide staining-based flow cytometric method (reference value: 76%); assay type: functional; details: MCF7, 72 h, read-out: Activity
MCF7 [20] = assay: Induction of apoptosis in human MCF7 cells assessed as late apoptotic cells at 10 uM after 72 hrs by annexin V-FITC/propidium iodide staining-based flow cytometric method (reference value: 2.6%); assay type: functional
[21] = molecular target: Casein kinase I isoform alpha (Homo sapiens) (UniProt P48729); assay: Inhibition of CK1alpha1 (unknown origin) at 10 uM by [33P]-ATP radiometric assay; method in brief: as §2
MCF7 [22] = assay: Induction of apoptosis in human MCF7 cells assessed as necrotic cells at 10 uM after 72 hrs by annexin V-FITC/propidium iodide staining-based flow cytometric method (reference value: 12.6%); assay type: functional
MCF7 [23] = assay: Induction of apoptosis in human MCF7 cells assessed as increase of early apoptotic cells at 1 to 10 uM after 72 hrs by annexin V-FITC/propidium iodide staining-based flow cytometric method relative to control; assay type: functional
Method in brief: (§3)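 MCF-7 cells treated 72 h at final 1, 5, 10 µM, then annexin V-FITC/PI stained in pH 7.4 HEPES binding buffer and analysed by flow cytometry. Early or late apoptotic cell fraction expressed as percent change versus vehicle control: (sample − control)/control × 100. Triplicates.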

MCF7 [24] = assay: Induction of apoptosis in human MCF7 cells assessed as increase of early apoptotic cells after 72 hrs by annexin V-FITC/propidium iodide staining-based flow cytometric method; assay type: functional, cell-based; method in brief: as §3
MCF7 [25] = assay: Induction of apoptosis in human MCF7 cells assessed as increase of late apoptotic cells at 10 uM after 72 hrs by annexin V-FITC/propidium iodide staining-based flow cytometric method relative to control; assay type: functional; method in brief: as §3
[26] = molecular target: Activin receptor type-2A (Homo sapiens) (UniProt P27037); assay: Inhibition of ACVR2A (unknown origin) at 10 uM by [33P]-ATP radiometric assay; method in brief: as §2
MCF7 [27] = assay: Induction of apoptosis in human MCF7 cells assessed as late apoptotic cells at 5 uM after 72 hrs by annexin V-FITC/propidium iodide staining-based flow cytometric method (reference value: 2.6%); assay type: functional
MCF7 [28] = assay: Induction of apoptosis in human MCF7 cells assessed as early apoptotic cells at 1 uM after 72 hrs by annexin V-FITC/propidium iodide staining-based flow cytometric method (reference value: 9%); assay type: functional
MCF7 [29] = assay: Induction of apoptosis in human MCF7 cells assessed as early apoptotic cells at 10 uM after 72 hrs by annexin V-FITC/propidium iodide staining-based flow cytometric method (reference value: 9%); assay type: functional
MCF7 [30] = assay: Induction of apoptosis in human MCF7 cells assessed as necrotic cells at 5 uM after 72 hrs by annexin V-FITC/propidium iodide staining-based flow cytometric method (reference value: 12.6%); assay type: functional
MCF7 [31] = assay: Induction of apoptosis in human MCF7 cells assessed as viable cells at 1 uM after 72 hrs by annexin V-FITC/propidium iodide staining-based flow cytometric method (reference value: 76%); assay type: functional; details: MCF7, 72 h, read-out: Activity

Sequence of Hepatocyte growth factor receptor (Homo sapiens) (P08581 whole entry): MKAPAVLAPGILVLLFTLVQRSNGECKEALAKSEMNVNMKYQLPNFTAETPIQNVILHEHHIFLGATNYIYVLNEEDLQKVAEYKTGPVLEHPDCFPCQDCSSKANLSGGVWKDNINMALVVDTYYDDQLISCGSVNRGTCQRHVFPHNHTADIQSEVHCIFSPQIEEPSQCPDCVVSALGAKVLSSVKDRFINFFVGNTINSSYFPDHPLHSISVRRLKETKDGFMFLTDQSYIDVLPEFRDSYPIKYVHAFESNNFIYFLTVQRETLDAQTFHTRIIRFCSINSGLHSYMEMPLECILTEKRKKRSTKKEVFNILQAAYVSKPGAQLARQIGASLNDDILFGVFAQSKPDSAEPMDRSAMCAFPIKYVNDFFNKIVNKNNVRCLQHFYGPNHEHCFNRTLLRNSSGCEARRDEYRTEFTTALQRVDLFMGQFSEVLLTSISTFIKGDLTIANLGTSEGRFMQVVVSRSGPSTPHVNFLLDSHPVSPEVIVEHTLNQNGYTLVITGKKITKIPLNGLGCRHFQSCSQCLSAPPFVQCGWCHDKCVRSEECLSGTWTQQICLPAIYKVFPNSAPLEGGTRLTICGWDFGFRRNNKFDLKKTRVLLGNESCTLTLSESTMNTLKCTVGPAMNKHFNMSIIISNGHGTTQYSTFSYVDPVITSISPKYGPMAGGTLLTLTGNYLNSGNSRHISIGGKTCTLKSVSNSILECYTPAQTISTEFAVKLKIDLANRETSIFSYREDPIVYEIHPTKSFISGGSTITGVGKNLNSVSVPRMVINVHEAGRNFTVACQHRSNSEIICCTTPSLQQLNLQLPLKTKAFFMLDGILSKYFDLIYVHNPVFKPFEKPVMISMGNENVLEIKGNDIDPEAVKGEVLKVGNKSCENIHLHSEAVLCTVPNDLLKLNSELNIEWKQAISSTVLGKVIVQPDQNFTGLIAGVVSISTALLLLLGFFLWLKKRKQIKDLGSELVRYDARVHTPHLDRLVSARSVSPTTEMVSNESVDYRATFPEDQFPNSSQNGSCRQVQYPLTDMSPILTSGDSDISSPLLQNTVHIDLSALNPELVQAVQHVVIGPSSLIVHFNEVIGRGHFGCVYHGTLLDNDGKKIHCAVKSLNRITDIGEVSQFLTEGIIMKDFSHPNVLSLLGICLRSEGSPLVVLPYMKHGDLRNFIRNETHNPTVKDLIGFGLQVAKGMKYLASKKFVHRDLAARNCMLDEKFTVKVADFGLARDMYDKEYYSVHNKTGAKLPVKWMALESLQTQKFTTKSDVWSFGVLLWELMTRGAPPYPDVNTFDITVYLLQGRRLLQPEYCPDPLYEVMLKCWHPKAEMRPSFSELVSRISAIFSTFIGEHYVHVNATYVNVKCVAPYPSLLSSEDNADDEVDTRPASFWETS
Sequence of Mast/stem cell growth factor receptor Kit (Homo sapiens) (P10721 whole entry): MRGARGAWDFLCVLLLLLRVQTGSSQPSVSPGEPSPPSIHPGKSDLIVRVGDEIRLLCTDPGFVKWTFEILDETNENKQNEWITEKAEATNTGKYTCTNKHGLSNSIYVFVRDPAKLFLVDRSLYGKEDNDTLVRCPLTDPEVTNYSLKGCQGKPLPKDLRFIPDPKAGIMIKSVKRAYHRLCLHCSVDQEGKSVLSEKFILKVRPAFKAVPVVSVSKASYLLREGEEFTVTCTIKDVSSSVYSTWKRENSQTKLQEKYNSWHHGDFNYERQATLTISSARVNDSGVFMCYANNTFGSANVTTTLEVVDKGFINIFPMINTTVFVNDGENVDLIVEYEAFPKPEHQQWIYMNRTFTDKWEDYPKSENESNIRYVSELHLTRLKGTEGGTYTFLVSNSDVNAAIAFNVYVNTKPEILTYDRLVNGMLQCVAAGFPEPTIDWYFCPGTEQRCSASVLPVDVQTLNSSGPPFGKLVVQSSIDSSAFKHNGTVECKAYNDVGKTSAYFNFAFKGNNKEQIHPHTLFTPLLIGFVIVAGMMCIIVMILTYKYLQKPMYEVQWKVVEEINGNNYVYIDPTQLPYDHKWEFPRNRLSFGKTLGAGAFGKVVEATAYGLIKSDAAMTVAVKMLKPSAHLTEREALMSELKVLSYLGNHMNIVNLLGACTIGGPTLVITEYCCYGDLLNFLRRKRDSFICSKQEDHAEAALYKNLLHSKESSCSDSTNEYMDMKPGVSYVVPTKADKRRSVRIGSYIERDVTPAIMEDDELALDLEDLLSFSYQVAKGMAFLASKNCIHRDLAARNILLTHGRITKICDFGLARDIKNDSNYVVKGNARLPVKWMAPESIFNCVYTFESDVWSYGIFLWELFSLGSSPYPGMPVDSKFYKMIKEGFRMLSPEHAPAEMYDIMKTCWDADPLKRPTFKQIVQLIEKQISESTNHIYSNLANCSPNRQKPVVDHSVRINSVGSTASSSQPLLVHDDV
Sequence of Calcium/calmodulin-dependent protein kinase type 1 (Homo sapiens) (Q14012 whole entry, looked up): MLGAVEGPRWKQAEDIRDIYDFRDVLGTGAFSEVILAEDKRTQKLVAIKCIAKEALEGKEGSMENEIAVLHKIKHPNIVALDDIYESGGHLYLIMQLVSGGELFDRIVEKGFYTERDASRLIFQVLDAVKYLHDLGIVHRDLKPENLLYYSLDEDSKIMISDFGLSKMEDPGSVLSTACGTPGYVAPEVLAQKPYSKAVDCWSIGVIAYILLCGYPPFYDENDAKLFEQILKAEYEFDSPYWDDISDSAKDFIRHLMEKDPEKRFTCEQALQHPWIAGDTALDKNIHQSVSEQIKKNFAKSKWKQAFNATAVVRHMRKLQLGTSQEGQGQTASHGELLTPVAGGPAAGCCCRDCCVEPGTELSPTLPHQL
Sequence of Cyclin-dependent kinase 16 (Homo sapiens) (Q00536 whole entry): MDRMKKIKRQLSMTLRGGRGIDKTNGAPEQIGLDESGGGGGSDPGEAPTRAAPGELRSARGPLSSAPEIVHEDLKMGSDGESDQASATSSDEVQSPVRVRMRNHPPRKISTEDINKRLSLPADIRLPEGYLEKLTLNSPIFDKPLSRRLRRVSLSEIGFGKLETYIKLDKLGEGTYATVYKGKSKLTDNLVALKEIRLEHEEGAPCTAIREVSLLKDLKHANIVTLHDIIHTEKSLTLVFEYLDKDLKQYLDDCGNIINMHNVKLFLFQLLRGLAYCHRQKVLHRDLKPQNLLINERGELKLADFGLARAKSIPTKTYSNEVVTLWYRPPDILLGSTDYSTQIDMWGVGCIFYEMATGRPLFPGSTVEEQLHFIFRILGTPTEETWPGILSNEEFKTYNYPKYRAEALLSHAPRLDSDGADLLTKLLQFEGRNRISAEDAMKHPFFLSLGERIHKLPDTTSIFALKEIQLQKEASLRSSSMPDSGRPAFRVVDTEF
Sequence of Mitogen-activated protein kinase 8 (Homo sapiens) (P45983 whole entry): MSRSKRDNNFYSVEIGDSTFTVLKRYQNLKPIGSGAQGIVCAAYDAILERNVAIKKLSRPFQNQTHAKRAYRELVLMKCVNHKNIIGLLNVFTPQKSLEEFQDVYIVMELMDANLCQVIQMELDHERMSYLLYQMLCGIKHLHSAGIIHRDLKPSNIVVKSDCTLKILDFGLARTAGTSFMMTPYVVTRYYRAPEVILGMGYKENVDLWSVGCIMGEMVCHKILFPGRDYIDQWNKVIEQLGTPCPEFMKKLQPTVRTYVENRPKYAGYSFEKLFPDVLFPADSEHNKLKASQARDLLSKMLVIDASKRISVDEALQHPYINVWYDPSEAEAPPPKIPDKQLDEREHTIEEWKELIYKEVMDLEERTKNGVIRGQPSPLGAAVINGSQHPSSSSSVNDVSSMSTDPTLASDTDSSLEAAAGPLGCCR
Sequence of Calcium/calmodulin-dependent protein kinase type II subunit alpha (Homo sapiens) (Q9UQM7 whole entry): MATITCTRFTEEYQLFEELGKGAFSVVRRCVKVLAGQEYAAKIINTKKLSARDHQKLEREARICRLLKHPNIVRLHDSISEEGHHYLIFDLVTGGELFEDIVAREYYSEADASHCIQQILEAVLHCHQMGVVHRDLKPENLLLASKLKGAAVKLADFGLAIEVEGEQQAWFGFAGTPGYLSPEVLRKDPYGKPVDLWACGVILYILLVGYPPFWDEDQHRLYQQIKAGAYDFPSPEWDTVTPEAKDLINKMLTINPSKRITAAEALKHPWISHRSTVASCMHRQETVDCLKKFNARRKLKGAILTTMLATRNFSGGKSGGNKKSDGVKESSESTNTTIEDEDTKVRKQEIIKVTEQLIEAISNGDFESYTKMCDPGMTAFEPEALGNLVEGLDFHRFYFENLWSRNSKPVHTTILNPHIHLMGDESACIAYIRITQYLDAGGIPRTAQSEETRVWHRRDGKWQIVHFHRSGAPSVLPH
Sequence of Fibroblast growth factor receptor 1 (Homo sapiens) (P11362 22-822 limits assumed): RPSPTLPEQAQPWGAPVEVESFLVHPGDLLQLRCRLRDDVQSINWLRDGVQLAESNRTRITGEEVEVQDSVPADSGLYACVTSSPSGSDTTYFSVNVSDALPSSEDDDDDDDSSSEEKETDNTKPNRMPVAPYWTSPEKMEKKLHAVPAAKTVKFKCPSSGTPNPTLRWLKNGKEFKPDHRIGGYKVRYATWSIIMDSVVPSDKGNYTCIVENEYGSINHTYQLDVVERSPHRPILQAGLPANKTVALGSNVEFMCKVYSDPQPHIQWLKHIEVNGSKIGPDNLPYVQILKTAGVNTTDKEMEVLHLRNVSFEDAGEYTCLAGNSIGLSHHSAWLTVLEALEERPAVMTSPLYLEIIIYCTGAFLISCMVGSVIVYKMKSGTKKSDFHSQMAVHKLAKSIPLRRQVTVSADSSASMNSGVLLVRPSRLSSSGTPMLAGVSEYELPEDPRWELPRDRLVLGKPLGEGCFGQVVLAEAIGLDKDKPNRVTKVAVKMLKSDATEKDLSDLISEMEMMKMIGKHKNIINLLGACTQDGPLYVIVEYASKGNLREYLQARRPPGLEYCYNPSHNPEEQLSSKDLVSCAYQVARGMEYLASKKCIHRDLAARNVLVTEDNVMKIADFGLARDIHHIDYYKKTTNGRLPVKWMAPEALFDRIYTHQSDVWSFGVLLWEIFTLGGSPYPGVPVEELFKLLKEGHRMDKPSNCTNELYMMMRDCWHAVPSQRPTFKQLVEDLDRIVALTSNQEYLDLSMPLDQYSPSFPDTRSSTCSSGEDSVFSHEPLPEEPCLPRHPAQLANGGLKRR

SMILES	IC50 (A2780)	IC50 (HCT-116)	IC50 (MCF7 [1])	inhibition [3]	inhibition [4]	IC50 [5]	IC50 (K562)	inhibition [6]	inhibition [7]	inhibition [8]	inhibition [9]	inhibition [10]	inhibition [11]	inhibition [12]	inhibition [13]	also measured
CS(=O)(=O)CCNCc1ccc(-c2ccc3ncnc(Nc4ccc(OCc5cccc(F)c5)c(Cl)c4)c3c2)o1 [LAPATINIB]	10400 nM	10100 nM	6800 nM													
CN1CCN(Cc2ccc(CNc3nc4nc5ccc(Cl)cc5cc4c(=O)[nH]3)cc2)CC1	540 nM	720 nM	620 nM	60%	14%	> 50000 nM	26800 nM	6%	37%	9%	16%	-6%	5%	-5%	11%	inhibition [2]: 8%
COc1ccc(CCN2CCC(Nc3nc4nc5ccc(C)cc5nc4c(=O)[nH]3)CC2)cc1	200 nM	170 nM	160 nM	-7%	19%	> 50000 nM	> 50000 nM	8%	1%	7%	-2%	4%	7%	10%	18%	Activity (MCF7 [14]): 18%; Activity (MCF7 [15]): 13.3%; inhibition [16]: -5%; viability at 5 µM (MCF7 [17]): 64.1%; Activity (MCF7 [18]): 7.6%; viability at 10 µM (MCF7 [19]): 44.6%; Activity (MCF7 [20]): 30%; inhibition [21]: 9%; Activity (MCF7 [22]): 4.8%; fold change (FC) (MCF7 [23]): 2; Activity (MCF7 [24]): Dose-dependent effect; fold change (FC) (MCF7 [25]): 12; inhibition [26]: -5%; Activity (MCF7 [27]): 14.1%; Activity (MCF7 [28]): 12.4%; Activity (MCF7 [29]): 20.7%; Activity (MCF7 [30]): 3.6%; viability at 1 µM (MCF7 [31]): 66.7%
O=c1[nH]c(NCc2ccc(CN3CCOCC3)cc2)nc2nc3ccccc3nc12	2010 nM	1530 nM	1490 nM			> 50000 nM	> 50000 nM									
Cc1ccc2nc3nc(NCc4ccc(CN5CCN(C)CC5)cc4)[nH]c(=O)c3cc2c1	320 nM	820 nM	530 nM	36%	18%	10500 nM	13500 nM	5%	50%	18%	12%	0%	3%	-4%	-1%	inhibition [2]: 4%
Cc1ccc2nc3nc(NCCO)[nH]c(=O)c3cc2c1			170 nM													
CSc1nc2nc3ccc(C)cc3cc2c(=O)[nH]1			1790 nM													
